From PubChem
Only some compounds are listed: those with a hit (about 2.5% of all), similar ones and a draw of the others.
ABHD5-PLIN5 inh = ABHD5-PLIN5 interaction inhibitors, primary screen, cell lysate, split luciferase complementation, luminescence; 360,000 compounds, 0.78% hits; inhibition, % at 4 µM; Split G. princeps luciferase complementation, 4 h; Perilipin-5 (Homo sapiens) + 1-acylglycerol-3-phosphate O-acyltransferase ABHD5 (Homo …;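 active means inhibition above the mean inhibition across every tested compound plus 3 SD, cut at about 22% in these data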;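 further: 0% = DMSO only wells and the 100% control is not disclosed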
Rin1 Abl inh = inhibitors of Rin1-Abl protein binding, primary screen, biochemical, TR-FRET; Tyrosine-protein kinase ABL1 (Homo sapiens) + Ras and Rab interactor 1 (Homo sapiens), …; 360,000 compounds, 0.4% hits; inhibition, % at 7.35 µM; in the data active means inhibition above about 5%, passing the limit was not always enough
MBD2 inh = inhibitors of MBD2 binding to methylated DNA, primary screen, biochemical, TR-FRET, DNA-binding domain, human. Methyl-CpG-binding domain protein 2 (Homo sapiens), Q9UBB5. MBD2 binding to methylated oligonucleotide. inhibition, % at 4.4 µM. 370,000 compounds, 0.31% hits; in the data active means inhibition above about 13%
Beta2AR agonist = beta2AR agonists driving receptor internalization, primary screen, cell-based, FAP fluorogen, flow cytometry; 340,000 compounds, 0.43% hits; Beta-2 adrenergic receptor (Homo sapiens), P07550; response, % (concentration not given with the values); Am2.2-beta2AR cells; AID 504454, 2011;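 active means response above a set limit, near 3 SD of response in nonfluorescent compounds, cut at about 42% in these data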
Target sequence (P07550 whole entry, looked up): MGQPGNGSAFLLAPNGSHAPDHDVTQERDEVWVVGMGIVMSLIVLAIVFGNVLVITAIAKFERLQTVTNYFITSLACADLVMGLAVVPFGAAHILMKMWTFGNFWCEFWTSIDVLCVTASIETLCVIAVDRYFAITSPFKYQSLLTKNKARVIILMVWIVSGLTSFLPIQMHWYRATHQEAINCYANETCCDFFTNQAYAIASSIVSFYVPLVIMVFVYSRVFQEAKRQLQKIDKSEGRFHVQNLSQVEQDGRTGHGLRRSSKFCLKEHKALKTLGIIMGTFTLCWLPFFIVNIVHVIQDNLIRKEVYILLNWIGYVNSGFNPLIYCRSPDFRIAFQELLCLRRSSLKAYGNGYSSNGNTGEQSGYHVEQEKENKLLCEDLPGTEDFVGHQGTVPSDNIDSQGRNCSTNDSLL
UHRF1 MBD2 ctr = UHRF1 methylated DNA binding inhibitors, primary screen, counter-screen for MBD2 inhibitor project, biochemical, TR-FRET, human UHRF1, single concentration. E3 ubiquitin-protein ligase UHRF1 (Homo sapiens), Q96T88. UHRF1 binding to methylated oligo. 370,000 compounds, 0.75% hits. inhibition, % at 4.4 µM;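 further: UHRF1 SRA domain binding a hemimethylated CpG hairpin DNA probe; 0% = median of test compound wells and 100% = reference inhibitor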
Arr AP2 block = inhibitors of beta-arrestin/AP2 binding, primary screen, biochemical, GPCR trafficking, flow cytometry; beta-arrestin 1 C-terminal peptide binding to AP2 beta2-adaptin appendage (human); FITC-arrestin peptide / GST-AP2 beads; AP2 beta2 appendage carries R879A mutation; inhibition, % at 10 µM; 340,000 compounds, 0.31% hits;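 active means inhibition above a set limit, near 3 SD of compounds lacking own fluorescence, cut at about 54% in these data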;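 further: plate controls were DMSO wells for no effect and 5 µM unlabelled arrestin peptide for full effect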
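Assay system: GST-AP2 R879A bound to glutathione beads, E. coli-expressed; Medium: PBS with 0.05% Tween 20 and 0.1% BSA; Also added: fluorescein-tagged arrestin peptide at 50 nM final; Timing: 12 min plus 1 h, RT; Measured by: flow cytometry, FL1 (488/535 nm); Evaluation: percent drop in bead-associated FITC signal.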
UHRF1 DNA bind = UHRF1 methylated DNA binding inhibitors, counter-screen for MBD2 inhibitor project, biochemical, TR-FRET, human UHRF1 | inhibition, % at 4.4 µM | UHRF1 binding to methylated oligonucleotide | AID 720530, 2013 | 1,000 compounds, 25% hits | shares compounds with MBD2 inh;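 further: UHRF1 SRA domain binding a labeled hemimethylated CpG hairpin DNA; 0% = vehicle only and 100% = reference inhibitor with vehicle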
MBD2 DBD conf = inhibitors of MBD2 binding to methylated DNA, confirmation, biochemical, TR-FRET, DNA-binding domain, human | 1,000 compounds, 26% hits | shares compounds with MBD2 inh | inhibition, % at 4.4 µM | TR-FRET MBD2-DBD binding to methylated oligonucleotide | AID 720531, 2013; in the data active means inhibition above about 14%
An asterisk follows results filed as active; . = no result given; ! = a repeat was not active. Unless noted, no stated cut-off is given here; in the data, active means inhibition above about 21%; inactive means the rest.

SMILES | ABHD5-PLIN5 inh | Rin1 Abl inh | MBD2 inh | Beta2AR agonist | UHRF1 MBD2 ctr | Arr AP2 block | UHRF1 DNA bind | MBD2 DBD conf
O=C(N/N=C/C=C/c1ccccc1)c1cc(C2CC2)[nH]n1 | 3.8 | -0.7 | 20.6* | 0.3 | -2.2 | -15.5 | 1.4 | 0.0
Cc1cccc2cc(C(c3nnnn3CC3CCCO3)N3CCCc4ccccc43)c(=O)[nH]c12 (stereo not drawn) | -9.8 | -3.7 | 18.3* | 2.5 | -1.2 | 11.6 | 0.8 | 1.6
CCOc1ccc(CCN2C(=O)C(=O)N([C@@H](CC(C)C)CN3CCC[C@H]3CN3C(=O)C(=O)NC[C@@H]3CC(C)C)C[C@@H]2Cc2ccc(O)cc2)cc1 | 9.4 | . | 15.6* | . | 22.2* | . | 3.9 | 5.4
COC(=O)c1ccc(C(=O)OC)c(NC(=S)N2CCCC(CO)C2)c1 (stereo not drawn) | -6.1 | 0.3 | 24.2* | 7.3 | 1.4 | 9.5 | 1.3 | 3.9
COC(=O)[C@]12C[C@H](CC(=O)NCCC(C)C)C(=O)N(Cc3ccc4c(c3)OCO4)C1=C[C@H](C(C)C)O[C@@H]2C1CC1 | . | . | -6.5 | . | -2.0 | . | . | .
Cc1ccc2nc(-c3ccco3)c(Nc3ccccc3)n2c1 | 5.8 | 1.1 | 3.0 | -1.5 | 0.1 | 6.7 | . | .
N#Cc1c(SCC(=O)Nc2ccc(C(F)(F)F)cc2)sc2c(O)cc(=O)[nH]c12 | -9.9 | -0.6 | -3.3 | -3.0 | 1.8 | 7.1 | . | .
C[C@H]1[C@H](NC(=O)c2ccc(Cl)c(Cl)c2)CC[C@@]23CCCN2C(=O)CCC[C@@H]13 | . | . | 3.0 | . | 13.5 | . | . | .
COc1ccc(Br)c(C(=O)Nc2nc3ccccc3[nH]2)c1 | -1.8 | 3.2 | 36.4* | -21.2 | 2.0 | 17.1 | 10.1 | 2.2
Cc1cc(NCCCCCCCNc2cc(C)nc3cc([N+](=O)[O-])ccc23)c2ccc([N+](=O)[O-])cc2n1 | -7.7 | -8.4 | 20.6* | 16.2 | 30.3* | 26.5 | 38.0* | 49.3*
COc1cc(C)ccc1C(=O)N1CCC(Oc2cccnc2)CC1 | . | . | 4.3 | . | -1.4 | . | . | .
Cn1c(=O)c2ccccc2n2c(=S)[nH]nc12 | -10.6 | 1.8 | 1.1 | -2.3 | -1.7 | 0.0 | . | .
CCOc1cc(/C=N/n2cnnc2)ccc1OS(=O)(=O)c1ccc(C)cc1 | -0.5 | 0.4 | 14.3* | 11.2 | 5.3 | 14.3 | 7.1 | 2.1
CCc1nnc(NC(=O)CN2CCN(Cc3ccccc3Cl)CC2)s1 | -0.5 | -1.0 | 16.9* | -7.0 | 20.2 | -6.5 | 7.9 | 6.0
Cc1ccc2c(c1)/C(=C/c1ccco1)C(=O)N2 | 4.5 | -3.8 | -3.1 | -2.6 | -5.4 | -3.2 | . | .
CCOC(=O)C1=NN(C(C)=O)C2(CC(=O)N(c3cccc(C)c3)C2=O)C1 (stereo not drawn) | 0.3 | -1.4 | 18.9* | 5.8 | -0.2 | -8.1 | 7.4 | 4.5
COc1ccc(C(CC(=O)N2CCOCC2)C(C)C)cc1 (stereo not drawn) | -7.7 | -2.2 | 14.6* | -3.8 | 23.5* | 7.5 | 7.4 | 2.6
Cc1cc(/C=C2\NC(=O)NC2=O)c(C)n1-c1ccc(N2CCOCC2)cc1 | 9.0 | -2.0 | 0.1 | 1.8 | 0.4 | 5.6 | . | .
O=C(COc1ccccc1)Nc1ccc(S(=O)(=O)N2CCCCCC2)cc1 | -3.1 | -3.9 | -6.7 | 6.0 | -1.2 | 5.5 | . | .
CCN(CC)S(=O)(=O)c1ccc(N2CCOCC2)c(NC(=O)c2ccc(C#N)cc2)c1 | 6.5 | 2.0 | 14.2* | 4.8 | 25.0* | 8.0 | 9.1 | 5.0
C#CCOCCOCCOCCNc1nc(N2CCN(C(=O)[C@H]([C@@H](C)CC)n3cc(CCC(=O)O)nn3)CC2)nc(N2CCN(C(=O)[C@H](CCCCN)n3cc(CCCC)nn3)CC2)n1 | 0.9 | 0.8 | 24.6* | -0.8 | 9.7 | 0.7 | 8.9 | 6.6
COc1cc2c(cc1OC)CN(C(=O)CCOc1ccccc1C)CC2 | -11.9 | 0.0 | 13.8* | 1.0 | 0.6 | -11.3 | 3.1 | 0.9
Cc1cccc(C)c1NC(=O)C(c1ccccc1)N1CCOCC1 (stereo not drawn) | -2.9 | 2.2 | 1.2 | 0.5 | 4.3 | -0.3 | . | .
C=CCNC(=O)CSc1nc2c(c(=O)[nH]1)CCCC2 | . | . | -0.6 | . | -0.6 | . | . | .
Cn1c(SCC(=O)c2c(N)n(C)c(=O)n(C)c2=O)nnc1-c1ccccc1F | -5.2 | 1.5 | 32.1* | -6.6 | 1.7 | 3.0 | -3.2 | 0.2
SMILES | ABHD5-PLIN5 inh | Rin1 Abl inh | MBD2 inh | Beta2AR agonist | UHRF1 MBD2 ctr | Arr AP2 block | UHRF1 DNA bind | MBD2 DBD conf
COC(=O)[C@@H]1C[C@@]2(c3ccccc3)c3ccccc3N(S(=O)(=O)c3ccccc3)[C@H]2N1C(=O)CNC1CCCCC1 | . | . | 1.6 | . | -2.7 | . | . | .
Cc1ccc(NC(=O)CN(C)C(=O)CNC(=O)c2sc3ccccc3c2Cl)cc1 | -10.9 | -15.4 | 49.8* | -2.6 | -3.0 | -3.5 | 3.8 | 2.0
CN1OC(CC(=O)O)N(c2ccc(Cl)cc2)C1=O (stereo not drawn) | 4.9 | 4.6 | 0.3 | 3.1 | 3.5 | 0.7 | . | .
Cc1cc(C)n2c(Nc3ccc4c(c3)OCCO4)c(-c3ccc(C)o3)nc2n1 | 7.0 | -1.5 | 16.2* | -3.7 | 26.1* | 4.7 | 2.4 | 1.9
O=C(COC(=O)Cc1cccc(C(F)(F)F)c1)NCc1ccco1 | 16.9 | 3.4 | 17.0* | -1.3 | 35.4* | 42.5 | 21.1* | 6.4
CC(C)C[C@@H](CNCC(=O)[C@H](CC(C)C)NC(=O)c1[nH]cnc1C(=O)N[C@@H](C)CN)NC(=O)c1nc[nH]c1C(=O)N[C@@H](Cc1ccccc1)C(=O)O | -0.4 | 0.9 | -1.7 | -0.4 | 1.2 | 0.6 | . | .
C=Cc1c(C)c2cc3[nH]c(cc4nc(cc5nc(cc1[nH]2)C(C)=C5CCC(=O)O)C(CCC(=O)O)=C4C)c(C)c3C=C | 5.5 | 4.8 | 47.4* | 45.4*! | 75.5* | 8.3 | 97.0* | 67.2*
C/C(=N\NC(=O)CCCCCNC(=O)c1ccccc1)c1ccccc1O | 0.3 | -2.3 | 0.4 | 3.0 | 1.7 | -13.7 | . | .
CN(C)S(=O)(=O)c1cccc(C(=O)N/N=C\c2cccc(C#N)c2)c1 | . | . | -0.2 | . | -1.3 | . | . | .
Cc1ccc([C@@H]2C[C@H]3[C@@H](CN2S(=O)(=O)c2ccc(C)cc2)C(=O)C[C@@H](c2ccccc2F)N3S(=O)(=O)c2ccc(C)cc2)cc1 | 12.8 | 2.2 | 14.7* | . | 26.9* | . | 3.0 | 2.7
CC(C)CCn1cnc2c1c(=O)[nH]c(=O)n2Cc1ccccc1 | 6.8 | -1.2 | 89.7* | 3.8 | -2.1 | 5.4 | 4.8 | 2.2
O=C(Nc1nc2ncccn2c1-c1ccc(C(F)(F)F)cc1)C1CC1 | . | . | -4.9 | . | -1.6 | . | . | .
